In ChEMBL document CHEMBL2311448, “Enantioselective synthesis of derivatives and structure-activity relationship study in the development of NA255 as a novel host-targeting anti-HCV agent” (Bioorg Med Chem Lett, 2013):

Key:
Hepatitis C virus = test: Antiviral activity against HCV infected in human hepatoma cells assessed as inhibition of viral replication; format: functional, organism-based, Hepacivirus hominis
[1] = Cytotoxicity against human Hepatoma cells; format: cell-based
[2] = AUC in Sprague-Dawley rat liver at 10 mg/kg, sc; format: ADME, organism-based; parameters: dose 10 mg/kg, route subcutaneous
How it was run: (§1)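 Male Sprague–Dawley rats got a single subcutaneous dose of 10 mg/kg (n = 2) in 10% PEG300–10% HPCD in water. Plasma and liver concentrations were measured over time after dosing. Footnotes mark concentrations taken at 0.5 h and at 2 h postdosing. One compound was given as its tri-sodium salt.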

[3] = Cmax in Sprague-Dawley rat liver at 10 mg/kg, sc at 2 hrs; format: ADME, organism-based; parameters: dose 10 mg/kg, route subcutaneous; how it was run: as §1
[4] = Half life in Sprague-Dawley rat plasma at 10 mg/kg, sc; format: ADME, organism-based; parameters: dose 10 mg/kg, route subcutaneous; how it was run: as §1
[5] = Mean residence time in Sprague-Dawley rat plasma at 10 mg/kg, sc; format: ADME, organism-based; parameters: dose 10 mg/kg, route subcutaneous; how it was run: as §1
[6] = AUC in Sprague-Dawley rat plasma at 10 mg/kg, sc; format: ADME, organism-based; parameters: dose 10 mg/kg, route subcutaneous; how it was run: as §1
[7] = Mean residence time in Sprague-Dawley rat liver at 10 mg/kg, sc; format: ADME, organism-based; parameters: dose 10 mg/kg, route subcutaneous; how it was run: as §1
[8] = Half life in Sprague-Dawley rat liver at 10 mg/kg, sc; format: ADME, organism-based; parameters: dose 10 mg/kg, route subcutaneous; how it was run: as §1
[9] = Cmax in Sprague-Dawley rat plasma at 10 mg/kg, sc at 0.5 hrs; format: ADME, organism-based; parameters: dose 10 mg/kg, route subcutaneous; how it was run: as §1

Row | IC50 (Hepatitis C virus) [nM] | Structure (SMILES) | CC50 [1] [nM] | other results
1 | 17 | CCCCCCCC(=O)CCCCCC/C=C/[C@H](C(=O)N[C@@H](Cc1ccccc1)C(=O)O)[C@@](O)(CC(=O)O)C(=O)O | 13900 | 
2 | 38 | CCCCCCCC(=O)CCCCCC/C=C/[C@H](C(=O)N[C@@H](Cc1ccc(OCCCN)cc1)C(=O)O)[C@@](O)(CC(=O)O)C(=O)O | > 1000 | 
3 | > 1000 | CCCCCCCC(=O)CCCCCC/C=C/[C@H](C(=O)N[C@@H](Cc1cccc2ccccc12)C(=O)O)[C@@](O)(CC(=O)O)C(=O)O | > 1000 | 
4 | 2.6 | CCCCCCCC(=O)CCCCCC/C=C/[C@H](C(=O)N[C@@H](Cc1ccc(-c2cccc(OC)c2)cc1)C(=O)O)[C@@](O)(CC(=O)O)C(=O)O | > 1000 | 
5 | 6.4 | CCCCCCCC(=O)CCCCCC/C=C/[C@H](C(=O)N[C@@H](Cc1ccc(OC)cc1)C(=O)O)[C@@](O)(CC(=O)O)C(=O)O | > 5000 | 
6 | > 5000 | CCCCCCCC(=O)CCCCCC/C=C/[C@H](C(=O)N[C@H](Cc1ccc(OCCC(C)C)cc1)C(=O)O)[C@@](O)(CC(=O)O)C(=O)O | > 5000 | 
7 | 5.7 | CC(C)CCCCC(=O)CCCCCC/C=C/[C@H](C(=O)N[C@@H](Cc1ccc(OCCC(C)C)cc1)C(=O)O)[C@@](O)(CC(=O)O)C(=O)O | > 1000 | 
8 | 2.6 | CCCCCCCC(=O)CCCCCC/C=C/[C@H](C(=O)N[C@@H](Cc1ccc(OCCC)cc1)C(=O)O)[C@@](O)(CC(=O)O)C(=O)O | > 5000 | 
9 | 32 | CC(C)CCOc1ccc(C[C@H](NC(=O)[C@@H](/C=C/CCCCCCC(=O)CCC2CCCCC2)[C@@](O)(CC(=O)O)C(=O)O)C(=O)O)cc1 | > 1000 | 
10 | 19 | CCCCCCC(=O)CCCCCC/C=C/[C@H](C(=O)N[C@@H](Cc1ccc(OCCC(C)C)cc1)C(=O)O)[C@@](O)(CC(=O)O)C(=O)O | > 1000 | 

More lines, now with the values behind:

Row | Structure (SMILES) | IC50 (Hepatitis C virus) [nM] | CC50 [1] [nM] | other results
11 | CCCCCCCC(=O)CCCCCC/C=C/[C@H](C(=O)N[C@@H](Cc1cccs1)C(=O)O)[C@@](O)(CC(=O)O)C(=O)O | 490 | > 1000 | 
12 | CC(C)CCOc1ccc(C[C@H](NC(=O)[C@@H](/C=C/CCCCCCC(=O)CCc2ccccc2)[C@@](O)(CC(=O)O)C(=O)O)C(=O)O)cc1 | 290 | > 1000 | 
13 | CCCCCCCC(=O)CCCCCC/C=C/[C@H](C(=O)N[C@@H](CC1CCCCC1)C(=O)O)[C@@](O)(CC(=O)O)C(=O)O | > 5000 | > 5000 | 
14 | C=CCCCCCC(=O)CCCCCC/C=C/[C@H](C(=O)N[C@@H](Cc1ccc(OCCC(C)C)cc1)C(=O)O)[C@@](O)(CC(=O)O)C(=O)O | 6.1 | > 1000 | 
15 | CCCCCCCC(=O)CCCCCC/C=C/[C@H](C(=O)N[C@@H](Cc1ccc(OCC=C(C)C)cc1)C(=O)O)[C@@](O)(CC(=O)O)C(=O)O |  | > 5000 | 
16 | CCCCCCCC(=O)CCCCCC/C=C/[C@H](C(=O)NCCc1ccc(OCCC(C)C)cc1)[C@@](O)(CC(=O)O)C(=O)O | 1000 | > 5000 | 
17 | CCCCCCCC(=O)CCCCCC/C=C/[C@H](C(=O)N[C@@H](Cc1ccc(OCCCC(C)C)cc1)C(=O)O)[C@@](O)(CC(=O)O)C(=O)O | 12 | > 1000 | 
18 | CCCCCCCC(=O)CCCCCC/C=C/[C@H](C(=O)N[C@@H](Cc1ccc2ccccc2c1)C(=O)O)[C@@](O)(CC(=O)O)C(=O)O | 14 | > 5000 | 
19 | CCCCCCCC(=O)CCCCCC/C=C/[C@H](C(=O)N[C@@H](Cc1ccc(OCCC(C)C)cc1)C(=O)O)[C@@](O)(CC(=O)O)C(=O)O | 1.4 | > 5000 | 
20 | CCCCCCCC(=O)CCCCCC/C=C/[C@H](C(=O)N[C@@H](Cc1ccc(-c2cccc(OC)c2)cc1)C(=O)[O-])[C@@](O)(CC(=O)[O-])C(=O)[O-].[Na+].[Na+].[Na+] |  |  | AUC [2]: 82900 ng·h/mL; Cmax [3]: 5920 ng/mL; half-life [4]: 14.8 h; MRT [5]: 12.9 h; AUC [6]: 2590 ng·h/mL; MRT [7]: 16.1 h; half-life [8]: 21.3 h; Cmax [9]: 351 ng/mL
21 | CCCCCCCCCC(=O)CCCC/C=C/[C@H](C(=O)N[C@@H](Cc1ccc(OCCC(C)C)cc1)C(=O)O)[C@@](O)(CC(=O)O)C(=O)O | 5.1 | > 1000 | 
22 | CCCCCCCC(O)CCCCCC/C=C/[C@H](C(=O)N[C@@H](Cc1ccc(OCCC(C)C)cc1)C(=O)O)[C@@](O)(CC(=O)O)C(=O)O (mixture of isomers) | 25 | > 1000 | 
23 | CC(C)CCOc1ccc(C[C@H](NC(=O)[C@@H](/C=C/CCCCCCC(=O)Cc2ccccn2)[C@@](O)(CC(=O)O)C(=O)O)C(=O)O)cc1 | > 1000 | > 1000 | 
24 | CCCCCCCC(=O)CCCCCC/C=C/[C@H](C(=O)N[C@@H](Cc1ccc(OCCCC)cc1)C(=O)O)[C@@](O)(CC(=O)O)C(=O)O | 1.2 | > 5000 | 
25 | CCCCCCCC(=O)CCCCCC/C=C/[C@H](C(=O)N[C@@H](Cc1ccc(OCc2ccccc2)cc1)C(=O)O)[C@@](O)(CC(=O)O)C(=O)O | 0.32 | > 5000 | 
26 | CCCCCCCC(=O)CCCCCC/C=C/[C@H](C(=O)N[C@@H](Cc1ccc(-c2cccnc2)cc1)C(=O)O)[C@@](O)(CC(=O)O)C(=O)O | 10 | > 1000 | 
27 | CCCCCCCC(=O)CCCCCC/C=C/[C@H](C(=O)N[C@@H](Cc1ccc(Oc2ccccc2)cc1)C(=O)O)[C@@](O)(CC(=O)O)C(=O)O | 1.9 | > 5000 | 
28 | CC#CCOc1ccc(C[C@H](NC(=O)[C@@H](/C=C/CCCCCCC(=O)CCCCCCC)[C@@](O)(CC(=O)O)C(=O)O)C(=O)O)cc1 | 1.2 | > 5000 | 
29 | CCCCCCCCCCCCCC/C=C/[C@H](C(=O)NC(Cc1ccc(OCC=C(C)C)cc1)C(=O)O)[C@@](O)(CC(=O)O)C(=O)O (some centres undefined) | 155 | > 50000 | 
30 | CCCCCCCC(=O)CCCCCCCC[C@H](C(=O)N[C@@H](Cc1ccc(OCCC(C)C)cc1)C(=O)O)[C@@](O)(CC(=O)O)C(=O)O | 150 | > 5000 | 
31 | CCCC(=O)CCCCCC/C=C/[C@H](C(=O)N[C@@H](Cc1ccc(OCCC(C)C)cc1)C(=O)O)[C@@](O)(CC(=O)O)C(=O)O | 800 | > 5000 | 
32 | CC#CCOc1ccc(C[C@H](NC(=O)[C@@H](/C=C/CCCCCCC(=O)CCCCCCC)[C@@](O)(CC(=O)[O-])C(=O)[O-])C(=O)[O-])cc1.[Na+].[Na+].[Na+] |  |  | AUC [2]: 49600 ng·h/mL; Cmax [3]: 7100 ng/mL; half-life [4]: 3.99 h; MRT [5]: 5.48 h; AUC [6]: 3050 ng·h/mL; MRT [7]: 7.3 h; half-life [8]: 4.75 h; Cmax [9]: 604 ng/mL
33 | CCCCCCCCC(=O)CCCCCC/C=C/[C@H](C(=O)N[C@@H](Cc1ccc(OCCC(C)C)cc1)C(=O)O)[C@@](O)(CC(=O)O)C(=O)O | 6.9 | > 50000 | 
34 | CCCCCC(=O)CCCCCCCC/C=C/[C@H](C(=O)N[C@@H](Cc1ccc(OCCC(C)C)cc1)C(=O)O)[C@@](O)(CC(=O)O)C(=O)O | 1.4 | > 1000 | 
35 | CCCCCCCC(=O)CCCCCC/C=C/[C@H](C(=O)N[C@@H](Cc1ccc(-c2ccccc2)cc1)C(=O)O)[C@@](O)(CC(=O)O)C(=O)O | 1.6 | > 5000 | 
36 | CCCCCCCC(=O)CCCCCC/C=C/[C@H](C(=O)N[C@@H](Cc1ccc(OCc2ccccc2)cc1)C(=O)[O-])[C@@](O)(CC(=O)[O-])C(=O)[O-].[Na+].[Na+].[Na+] |  |  | AUC [2]: 100000 ng·h/mL; Cmax [3]: 6590 ng/mL; half-life [4]: 9.81 h; MRT [5]: 13.6 h; AUC [6]: 2690 ng·h/mL; MRT [7]: 17 h; half-life [8]: 27.3 h; Cmax [9]: 209 ng/mL
